Results published in ChEMBL document CHEMBL1132791, “1-Oxacephem-based human chymase inhibitors: discovery of stable inhibitors in human plasma” (Bioorg Med Chem Lett, 2000).

What was measured:
[1] = The percent remaining in human plasma after 30 min was determined; format: ADME, cell-free; details: read-out: Stability
In short: (§1)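 Compound, dissolved in DMSO, was spiked into human plasma and incubated at 37 °C. Stability was read as the percentage of intact compound left after 30 min. Half-life in human plasma was taken from this same incubation.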

[2] = The compound was evaluated for its half-life period; format: ADME; in short: as §1
Neutrophil elastase = target: T1, Neutrophil elastase (Homo sapiens, UniProt P08246); test: Inhibitory concentration was measured against elastase
T1 sequence (P08246 whole entry): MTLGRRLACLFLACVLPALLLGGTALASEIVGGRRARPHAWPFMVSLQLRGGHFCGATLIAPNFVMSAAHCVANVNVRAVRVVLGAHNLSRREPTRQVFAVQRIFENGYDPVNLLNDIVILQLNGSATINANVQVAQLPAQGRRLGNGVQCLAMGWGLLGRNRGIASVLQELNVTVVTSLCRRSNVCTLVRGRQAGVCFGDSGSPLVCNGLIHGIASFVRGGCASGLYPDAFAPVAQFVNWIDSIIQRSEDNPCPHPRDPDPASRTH

Plasminogen = Plasminogen (Rattus norvegicus, UniProt Q01177); test: Inhibitory concentration was measured against plasmin
Chymase = target: T2, Chymase (Homo sapiens, UniProt P23946); test: Inhibition of human Serine protease chymase
T2 sequence (P23946 whole entry): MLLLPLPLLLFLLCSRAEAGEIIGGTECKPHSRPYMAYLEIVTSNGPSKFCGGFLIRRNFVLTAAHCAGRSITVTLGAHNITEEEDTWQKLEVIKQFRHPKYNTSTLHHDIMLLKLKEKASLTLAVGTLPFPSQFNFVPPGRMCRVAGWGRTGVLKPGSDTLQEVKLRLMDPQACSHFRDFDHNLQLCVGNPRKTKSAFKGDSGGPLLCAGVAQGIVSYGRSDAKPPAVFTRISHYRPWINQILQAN

Prothrombin = Prothrombin (Homo sapiens, UniProt P00734); test: Inhibitory concentration was measured against thrombin
Chymotrypsinogen A = Chymotrypsinogen A (Bos taurus, UniProt P00766); test: Inhibitory concentration was measured against alpha-chymotrypsin
Serine protease 1 = Serine protease 1 (Homo sapiens, UniProt P07477); test: Inhibitory concentration was measured against trypsin
Sequence of Serine protease 1 (P07477 whole entry): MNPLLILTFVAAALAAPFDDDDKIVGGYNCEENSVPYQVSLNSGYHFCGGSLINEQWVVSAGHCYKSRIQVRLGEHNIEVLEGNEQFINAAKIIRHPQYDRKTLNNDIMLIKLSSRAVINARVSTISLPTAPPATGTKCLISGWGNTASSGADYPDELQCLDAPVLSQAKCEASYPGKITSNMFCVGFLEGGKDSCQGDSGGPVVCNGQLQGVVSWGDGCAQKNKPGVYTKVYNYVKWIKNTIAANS

Sequence of Plasminogen (Q01177 97-581 limits assumed): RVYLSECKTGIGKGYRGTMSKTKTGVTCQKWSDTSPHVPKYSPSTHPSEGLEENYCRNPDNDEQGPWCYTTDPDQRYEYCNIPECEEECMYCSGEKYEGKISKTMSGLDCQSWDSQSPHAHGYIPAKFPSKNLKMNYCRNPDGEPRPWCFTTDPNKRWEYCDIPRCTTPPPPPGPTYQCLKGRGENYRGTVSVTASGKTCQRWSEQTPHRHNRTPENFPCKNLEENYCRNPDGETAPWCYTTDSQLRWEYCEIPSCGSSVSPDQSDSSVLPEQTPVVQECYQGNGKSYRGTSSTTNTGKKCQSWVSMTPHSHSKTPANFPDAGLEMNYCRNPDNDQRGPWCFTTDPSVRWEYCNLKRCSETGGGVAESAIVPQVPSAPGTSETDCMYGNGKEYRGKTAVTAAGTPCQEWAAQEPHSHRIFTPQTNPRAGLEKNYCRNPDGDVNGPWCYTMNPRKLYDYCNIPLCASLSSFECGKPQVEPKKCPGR
Sequence of Plasminogen (Q01177 582-812 limits assumed): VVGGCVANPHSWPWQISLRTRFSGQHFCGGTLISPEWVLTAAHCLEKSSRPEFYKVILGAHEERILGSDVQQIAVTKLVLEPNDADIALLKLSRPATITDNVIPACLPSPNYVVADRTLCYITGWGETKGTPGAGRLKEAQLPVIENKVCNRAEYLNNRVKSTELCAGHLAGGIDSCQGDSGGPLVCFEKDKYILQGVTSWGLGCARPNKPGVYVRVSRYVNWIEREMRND

**Q.** For `CO[C@@]1(NC(=O)Cc2ccc(O)cc2)C(=O)N2C(C(=O)OCc3cccc(C)c3)=C(CSc3nnnn3CC(=O)O)CO[C@@H]21`, which remaining at 0.5 h [1] is on record?
**A.** 5%

**Q.** Which remaining at 0.5 h [1] does the source give for `CO[C@@]1(NC(=O)c2ccccc2OC(C)C)C(=O)N2C(C(=O)OCc3ccc(C(=O)O)cc3)=C(CSc3nnnn3C)CO[C@@H]21` here?
**A.** 42%

**Q.** Which remaining at 0.5 h [1] does the source give for `CO[C@@]1(NC(=O)Cc2ccc(O)cc2)C(=O)N2C(C(=O)OCc3cccc(C)c3)=C(CSc3nnc(C)s3)CO[C@@H]21` here?
**A.** 13%

**Q.** With `COc1ccccc1C(=O)N[C@]1(OC)C(=O)N2C(C(=O)OCc3cccc(C)c3)=C(CSc3nnnn3CC(=O)O)CO[C@@H]21` as the compound, how does the remaining at 0.5 h [1] read?
**A.** 11%

**Q.** What about the half-life [2] of the same compound?
**A.** < 0.167 h

**Q.** Which results are given for `CCOc1ccccc1C(=O)N[C@]1(OC)C(=O)N2C(C(=O)OCc3ccc(C(=O)O)cc3)=C(CSc3nnnn3C)CO[C@@H]21`?
**A.** remaining at 0.5 h [1]: 87%; half-life [2]: 1.5 h; IC50 (Neutrophil elastase): 9500 nM; IC50 (Plasminogen): > 10000 nM; IC50 (Chymase): 27 nM; IC50 (Prothrombin): 3600 nM; IC50 (Chymotrypsinogen A): 160 nM; IC50 (Serine protease 1): 2100 nM

**Q.** For `CO[C@@]1(NC(=O)Cc2ccc(O)cc2)C(=O)N2C(C(=O)OCc3cccc(C)c3)=C(CSc3nnnn3C)CO[C@@H]21`, which remaining at 0.5 h [1] is on record?
**A.** 10%

**Q.** With `COc1ccccc1C(=O)N[C@]1(OC)C(=O)N2C(C(=O)OCc3ccc(C(=O)O)cc3)=C(CSc3nnnn3C)CO[C@@H]21` as the compound, how does the remaining at 0.5 h [1] read?
**A.** 26%

**Q.** With `CO[C@@]1(NC(=O)Cc2ccc(O)cc2)C(=O)N2C(C(=O)OC(c3ccccc3)c3ccccc3)=C(CSc3nnnn3C)CO[C@@H]21` as the compound, how does the remaining at 0.5 h [1] read?
**A.** 40%

**Q.** For `CO[C@@]1(NC(=O)Cc2ccc(N(C)C)cc2)C(=O)N2C(C(=O)OC(c3ccccc3)c3ccccc3)=C(CSc3nnnn3C)CO[C@@H]21`, which remaining at 0.5 h [1] is on record?
**A.** 53%

**Q.** Which remaining at 0.5 h [1] does the source give for `CCC(C)Oc1ccccc1C(=O)N[C@]1(OC)C(=O)N2C(C(=O)OCc3ccc(C(=O)O)cc3)=C(CSc3nnnn3C)CO[C@@H]21` (stereo partly drawn) here?
**A.** 39%

**Q.** Which results are given for `CO[C@@]1(NC(=O)Cc2ccc(O)cc2)C(=O)N2C(C(=O)OCc3cccc(C)c3)=C(C)CO[C@@H]21`?
**A.** remaining at 0.5 h [1]: 59%; IC50 (Chymase): > 10000 nM

**Q.** For `CCCOc1ccccc1C(=O)N[C@]1(OC)C(=O)N2C(C(=O)OCc3ccc(C(=O)O)cc3)=C(CSc3nnnn3C)CO[C@@H]21`, which remaining at 0.5 h [1] is on record?
**A.** 26%

**Q.** With `COc1ccccc1C(=O)N[C@]1(OC)C(=O)N2C(C(=O)OC(c3ccccc3)c3ccccc3)=C(CSc3nnnn3C)CO[C@@H]21` as the compound, how does the remaining at 0.5 h [1] read?
**A.** 73%

**Q.** Which remaining at 0.5 h [1] does the source give for `CO[C@@]1(NC(=O)c2ccccc2Oc2ccccc2)C(=O)N2C(C(=O)OCc3ccc(C(=O)O)cc3)=C(CSc3nnnn3C)CO[C@@H]21` here?
**A.** 63%
